Experimental data reported in ChEMBL document CHEMBL3808334, “Synthesis and in vitro evaluation of novel triazine analogues as anticancer agents and their interaction studies with bovine serum albumin” (Eur J Med Chem, 2016).

Tests used:
Type in all cases: functional
MCF7 = assay: Growth inhibition of human MCF7 cells assessed as cell growth at 10 uM incubated for 48 hrs by sulforhodamine B assay; settings: MCF7, 48 h, read-out: Activity
HT-29 [1] = assay: Growth inhibition of human HT-29 cells assessed as cell growth at 10^-5 M incubated for 48 hrs by sulforhodamine B assay; settings: HT-29, 48 h, read-out: Activity
HT-29 [2] = assay: Growth inhibition of human HT-29 cells assessed as cell growth at 10^-6 M incubated for 48 hrs by sulforhodamine B assay; settings: HT-29, 48 h, read-out: Activity
SK-MEL-5 = assay: Growth inhibition of human SK-MEL-5 cells assessed as cell growth at 10^-4 M incubated for 48 hrs by sulforhodamine B assay; settings: SK-MEL-5, 48 h, read-out: Activity
SK-MEL-28 = assay: Growth inhibition of human SK-MEL-28 cells assessed as cell growth at 10 uM incubated for 48 hrs by sulforhodamine B assay; settings: SK-MEL-28, 48 h, read-out: Activity
NCI-H522 = assay: Growth inhibition of human NCI-H522 cells assessed as cell growth at 10^-6 M incubated for 48 hrs by sulforhodamine B assay; settings: NCI-H522, 48 h, read-out: Activity
[3] = Growth inhibition of human SNB19 cells assessed as cell growth at 10^-8 M incubated for 48 hrs by sulforhodamine B assay; settings: SNB-19, 48 h, read-out: Activity
M14 = assay: Growth inhibition of human M14 cells assessed as cell growth at 10^-8 M incubated for 48 hrs by sulforhodamine B assay; settings: M14, 48 h, read-out: Activity
[4] = Growth inhibition of human HCC2998 cells assessed as cell growth at 10^-7 M incubated for 48 hrs by sulforhodamine B assay; settings: HCC 2998, 48 h, read-out: Activity
Outline: (§1)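 Cells seeded at 5,000–40,000/well according to doubling time and preincubated 24 h at 37 °C, 5% CO2. Time-zero plates were TCA-fixed. DMSO concentrate was diluted in medium with 50 µg/ml gentamicin to give five concentrations (10-fold or ½ log steps), then exposed 48 h. Cells were TCA-fixed, stained with 0.4% SRB and read at 515 nm. Percent growth was taken against time-zero and control; GI50, TGI and LC50 derived.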

[5] = Growth inhibition of human Hs 578T cells assessed as cell growth at 10^-6 M incubated for 48 hrs by sulforhodamine B assay; settings: read-out: Activity
U-251 = assay: Growth inhibition of human U251 cells assessed as cell growth at 10^-7 M incubated for 48 hrs by sulforhodamine B assay; settings: U-251, 48 h, read-out: Activity
[6] = Growth inhibition of human OVCAR3 cells assessed as cell growth at 10 uM incubated for 48 hrs by sulforhodamine B assay; settings: OVCAR-3, 48 h, read-out: Activity
MDA-MB-435 = assay: Growth inhibition of human MDA-MB-435 cells assessed as cell growth at 10^-5 M incubated for 48 hrs by sulforhodamine B assay; settings: MDA-MB-435, 48 h, read-out: Activity
K562 = assay: Growth inhibition of human K562 cells incubated for 48 hrs by sulforhodamine B assay; settings: K562, 48 h
Outline: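 Cells were plated at 5,000–40,000 per well according to doubling time and preincubated 24 h at 37 °C in 5% CO2; time-zero plates were then TCA-fixed. Five concentrations (10-fold or ½-log dilutions, DMSO stock) were incubated 48 h. Cells were TCA-fixed, stained with 0.4% SRB and read at 515 nm. GI50 was taken where [(Ti−Tz)/(C−Tz)]×100 = 50.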

[7] = Growth inhibition of human HCT15 cells assessed as cell growth at 10^-7 M incubated for 48 hrs by sulforhodamine B assay; settings: HCT-15, 48 h, read-out: Activity; outline: as §1
Malme-3M = assay: Growth inhibition of human MALME-3M cells assessed as cell growth at 10^-8 M incubated for 48 hrs by sulforhodamine B assay; settings: read-out: Activity
[8] = Growth inhibition of human RPMI8226 cells assessed as cell growth at 10 uM incubated for 48 hrs by sulforhodamine B assay; settings: RPMI-8226, 48 h, read-out: Activity
ACHN = assay: Growth inhibition of human ACHN cells assessed as cell growth at 10^-4 M incubated for 48 hrs by sulforhodamine B assay; settings: read-out: Activity
Outline: (§2)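 Five-dose assay: five concentrations from 10-fold or ½-log serial dilutions. Cells are plated at 5,000–40,000 per well according to doubling time, grown 24 h, then exposed 48 h at 37 °C, 5% CO₂. Fixed with cold 50% TCA (final addition) for 60 min at 4 °C and stained with 0.4% SRB in 1% acetic acid. Bound dye is solubilized in 10 mM Tris base and read at 515 nm. GI₅₀ is where [(Ti−Tz)/(C−Tz)]×100 = 50, with a time-zero plate as Tz.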

786-0 = assay: Growth inhibition of human 786-0 cells assessed as cell growth at 10^-7 M incubated for 48 hrs by sulforhodamine B assay; settings: 786-0, 48 h, read-out: Activity; outline: as §2
A549 = assay: Growth inhibition of human A549/ATCC cells assessed as cell growth at 10 uM incubated for 48 hrs by sulforhodamine B assay; settings: A549, 48 h, read-out: Activity
Outline: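 One-dose screen at 10 µM final. Cells are plated at 5,000–40,000 per well according to doubling time and preincubated 24 h at 37 °C, 5% CO₂. Compound (DMSO stock diluted in medium with 50 µg/ml gentamicin) is then added for 48 h. Growth percent is read by sulforhodamine B staining, absorbance at 515 nm.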

[9] = Growth inhibition of human OVCAR8 cells assessed as cell growth at 10^-7 M incubated for 48 hrs by sulforhodamine B assay; settings: OVCAR-8, 48 h, read-out: Activity
[10] = Growth inhibition of human SF268 cells assessed as cell growth at 10^-5 M incubated for 48 hrs by sulforhodamine B assay; settings: SF-268, 48 h, read-out: Activity
[11] = Growth inhibition of human HCT15 cells incubated for 48 hrs by sulforhodamine B assay; settings: HCT-15, 48 h; outline: as §1
[12] = Growth inhibition of human BT549 cells incubated for 48 hrs by sulforhodamine B assay; settings: BT-549, 48 h; outline: as §2
[13] = Growth inhibition of human COLO205 cells assessed as cell growth at 10^-5 M incubated for 48 hrs by sulforhodamine B assay; settings: COLO 205, 48 h, read-out: Activity; outline: as §1
[14] = read-out: LC50 (the source's name)
[15] = read-out: pLC50 (the source's name) (converted)

Structure (SMILES)	growth at 10 µM (MCF7) [%]	growth at 10 µM (HT-29 [1]) [%]	growth at 1 µM (HT-29 [2]) [%]	growth at 100 µM (SK-MEL-5) [%]	growth at 10 µM (SK-MEL-28) [%]	growth at 1 µM (NCI-H522) [%]	growth at 0.01 µM [3] [%]	growth at 0.01 µM (M14) [%]	growth at 0.1 µM [4] [%]	growth at 1 µM [5] [%]	growth at 0.1 µM (U-251) [%]	growth at 10 µM [6] [%]	growth at 10 µM (MDA-MB-435) [%]	GI50 (K562; read-out: GI50) [nM]	GI50 (K562; read-out: pGI50 (converted)) [nM]	growth at 0.1 µM [7] [%]	growth at 0.01 µM (Malme-3M) [%]	growth at 10 µM [8] [%]	growth at 100 µM (ACHN) [%]	growth at 0.1 µM (786-0) [%]	also measured
c1ccc(-c2nc(Nc3ccc(-c4nc5ccccc5[nH]4)cc3)nc(N3CCOCC3)n2)cc1	-76.2	-70	36	-91	-82.8	109	98	102	97	78	110	-73.4	-90	295	295	92	106	-22.6	-70	78	CC50 (K562; [14]): 8310 nM; TGI (K562; read-out: TGI): 959 nM; CC50 (K562; [15]): 8320 nM; TGI (K562; read-out: pTGI (converted)): 955 nM; growth at 10 µM (A549): -68.5%; growth at 0.1 µM [9]: 104%; growth at 10 µM [10]: -83%; GI50 ([11]; read-out: GI50): 343 nM; TGI ([11]; read-out: TGI): 1540 nM; GI50 ([11]; read-out: pGI50 (converted)): 347 nM; TGI ([11]; read-out: pTGI (converted)): 1550 nM; GI50 ([12]; read-out: GI50): 1980 nM; CC50 [12, 14]: 7680 nM; TGI ([12]; read-out: TGI): 3900 nM; GI50 ([12]; read-out: pGI50 (converted)): 2000 nM; CC50 [12, 15]: 7760 nM; TGI ([12]; read-out: pTGI (converted)): 3890 nM; growth at 10 µM [13]: -73%
Clc1ccc(-c2nc(Nc3ccc(-c4nc5ccccc5[nH]4)cc3)nc(N3CCOCC3)n2)cc1	-73.8	-74	-39	-51	-84.7	77	102	94	93	43	103	-95.6	-98	186	186	91	96	-73.4	-30	92	TGI (K562; read-out: TGI): 391 nM; TGI (K562; read-out: pTGI (converted)): 389 nM; growth at 10 µM (A549): -75.2%; growth at 0.1 µM [9]: 103%; growth at 10 µM [10]: -80%; GI50 ([11]; read-out: GI50): 188 nM; TGI ([11]; read-out: TGI): 412 nM; GI50 ([11]; read-out: pGI50 (converted)): 191 nM; TGI ([11]; read-out: pTGI (converted)): 407 nM; GI50 ([12]; read-out: GI50): 1730 nM; TGI ([12]; read-out: TGI): 3680 nM; GI50 ([12]; read-out: pGI50 (converted)): 1740 nM; TGI ([12]; read-out: pTGI (converted)): 3720 nM; growth at 10 µM [13]: -71%
Fc1ccc(-c2nc(Nc3ccc(-c4nc5ccccc5[nH]4)cc3)nc(N3CCOCC3)n2)cc1	-44.3	-35	96	-90	-34	97	102	97	95	71	102	5.15	-62	2450	2450	98	96	-13.8	3	97	CC50 (K562; [14]): > 100000 nM; CC50 (K562; [15]): > 100000 nM; growth at 10 µM (A549): 11.2%; growth at 0.1 µM [9]: 104%; growth at 10 µM [10]: 3%; GI50 ([11]; read-out: GI50): 1670 nM; CC50 [11, 14]: > 100000 nM; TGI ([11]; read-out: TGI): 4780 nM; GI50 ([11]; read-out: pGI50 (converted)): 1660 nM; CC50 [11, 15]: > 100000 nM; TGI ([11]; read-out: pTGI (converted)): 4790 nM; GI50 ([12]; read-out: GI50): 1740 nM; TGI ([12]; read-out: TGI): 4070 nM; GI50 ([12]; read-out: pGI50 (converted)): 1740 nM; TGI ([12]; read-out: pTGI (converted)): 4070 nM; growth at 10 µM [13]: -55%
c1ccc2[nH]c(-c3ccc(Nc4nc(N5CCCCC5)nc(N5CCOCC5)n4)cc3)nc2c1	3.49	-36	104	-95	-30.2	94	101	95	105	89	97	10.9	-48	2840	2820	92	86	2.47	1	97	CC50 (K562; [14]): > 100000 nM; CC50 (K562; [15]): > 100000 nM; growth at 10 µM (A549): 13.9%; growth at 0.1 µM [9]: 96%; growth at 10 µM [10]: 5%; GI50 ([11]; read-out: GI50): 1880 nM; CC50 [11, 14]: > 100000 nM; TGI ([11]; read-out: TGI): 4380 nM; GI50 ([11]; read-out: pGI50 (converted)): 1860 nM; CC50 [11, 15]: > 100000 nM; TGI ([11]; read-out: pTGI (converted)): 4370 nM; GI50 ([12]; read-out: GI50): 2070 nM; CC50 [12, 14]: 92700 nM; TGI ([12]; read-out: TGI): 5200 nM; GI50 ([12]; read-out: pGI50 (converted)): 2090 nM; CC50 [12, 15]: 93300 nM; TGI ([12]; read-out: pTGI (converted)): 5250 nM; growth at 10 µM [13]: -63%
